# Assay outcomes: PubChem BioAssay, Broad Institute
# Shown are actives, neighbours in structure and some others; about 3.5% of the full set was active somewhere.
# HIV Env fusion: inhibitors of HIV Env-mediated cell fusion. inhibition, % at 12.3 µM. HeLa-JRFL Env/CEM21 cell fusion, luciferase. hit rate 1.1% among 360,000;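 active means mean replicate inhibition score of at least 50 and every replicate individually at or above 50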;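 further: 0% = plate neutral controls and 100% = maraviroc near 300 nM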
# Cneo AK release: Cryptococcus neoformans lysis via adenylate kinase release. C. neoformans lysis, adenylate kinase release luminescence, 4 h; normalised: neutral wells 0, clomiphene wells 100. lysis activity, % at 15 µM. hit rate 0.2% among 360,000. AID 651654;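 active means mean lysis activity across replicates of at least 80%, whatever share of replicates individually reach that level; inactive means mean lysis activity below 80%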
#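 Assay system: Cryptococcus neoformans yeast cells / Dosing: single-point compound dose / Timing: 4 h at 37 °C static, read 1 h later / Measured by: luminescence of released adenylate kinase using an AK detection reagent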
# FGF22 binding: FGF22 (human) thermal shift binding. Q9HCT0. recombinant FGF22 thermal shift, SYPRO orange fluorescence; percent of sucrose octasulfate shift, DMSO zero. activity (Tm shift, normalised), % at 9.99 µM. hit rate 1.5% among 340,000. AID 651658;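 active means mean Tm shift, scaled 0 neutral to 100 positive control, at about 1.3% or above, every replicate too, limit read from the data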
# ERAP1 inh: blocks human ERAP1 aminopeptidase activity | AID 652197 | hit rate 0.15% among 340,000 | inhibition, % at 10.7 µM | Q9NZ08 | recombinant ERAP1, Leu-AMC fluorescence, 60 min;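 active means mean replicate inhibition of at least 30%, or all replicates individually reaching that 30% level; inactive means mean below 30% and not every replicate reaching it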;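 further: 0% = neutral control wells and 100% = L-leucinethiol positive control wells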
# PGC1a acetyl inh: lowers PGC1a acetylation signal in U2OS cells; AlphaScreen anti-acetyl-lysine; with virally co-expressed GCN5 acetyltransferase; inhibition, % at 15.6 µM; hit rate 0.17% among 350,000; AID 651687;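 active means every replicate shows inhibition of at least 40%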;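 further: 0% = neutral control wells and 100% = positive control wells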
# Ecoli rRNA inh: selective bacterial rRNA inhibition in E. coli; E. coli WT GFP vs humanized-ribosome RFP mutants, fluorescence, 24 h; active compounds read low; DMSO median 0, no signal -100; GFP signal change (wild-type ribosome), % (no concentration beside the values); hit rate 1.6% among 350,000;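 active means significant combined selectivity score with lowered wild-type GFP, culture density cut under 30%, mutant RFP and density less affected; inactive means any of these conditions unmet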
# * = called active by the depositor; · = not tested or not shown; ! = repeats disagree; [ ] = remark or other dose.
SMILES,HIV Env fusion,Cneo AK release,FGF22 binding,ERAP1 inh,PGC1a acetyl inh,Ecoli rRNA inh
O=C(NC1CCCCC1)N1CCCC(c2nc(-c3cccs3)no2)C1 (stereo unspecified),9,2,·,-4,-9,·
C[C@H](CO)N1C[C@H](C)[C@H](CN(C)C)Oc2ccc(NC(=O)C3CCCCC3)cc2C1=O,16[16.7 µM],1,0,1,5,3
Cc1ccc(-n2c(Cc3cccn3C)nnc2SCC(=O)Nc2cc(C)on2)cc1,-94,2,·,·,-4,·
CCOc1ccc(OCCC(=O)OCC(=O)c2c(N)n(CC(C)C)c(=O)n(C)c2=O)cc1,6,-1,0,-1,·,-17*
O=C(O)CC1=C(Nc2ccccc2)C(=O)N(c2ccccc2)C1c1ccc(Br)cc1 (stereo unspecified),10,·,43*,1,·,-22
CCCCCNC(=O)C(c1ccc(OC)cc1)n1c(=O)c(-c2cc3ccccc3[nH]2)nc2ccccc21 (stereo unspecified),26,·,0,·,·,15
Cc1cccc(OCC(=O)NCC(c2cccs2)N2CCOCC2)c1 (stereo unspecified),10,-1,-1,1,·,-2
CC(/C=C1\SC(=S)N(NC(=O)c2ccncc2)C1=O)=C\c1ccccc1,-2,0,0,4,2,-32*
CC(=O)Nc1cc[n+](CC(=O)c2cccc([N+](=O)[O-])c2)cc1,3,0,0,-3,·,4
O=C(NC(N1CCOCC1)C(Cl)(Cl)Cl)c1cc([N+](=O)[O-])cc([N+](=O)[O-])c1 (stereo unspecified),13,·,0,1,·,12
COc1ccc(C(C)=NNc2ccc([N+](=O)[O-])cc2S(=O)(=O)Nc2ccccc2C(=O)O)c(OC)c1,10,0,·,-55,-7,-20*
Oc1ccc(-c2nc3ccc4ccccc4c3c3c2CCC3)cc1O,-80,·,·,·,·,·
COC(C(=O)C(O)C(C)O)C1Cc2cc3cc(OC4CC(OC5CC(O)C(O)C(C)O5)C(O)C(C)O4)c(C)c(O)c3c(O)c2C(=O)C1OC1CC(OC2CC(OC3CC(O)C(OC)C(C)O3)C(O)C(C)O2)C(O)C(C)O1 (stereo unspecified),78*,·,-1,-3,39,-12
O=C(COc1ccc(Cl)cc1)Nc1ncc([N+](=O)[O-])s1,-27,·,0,-2,4,-24*
COc1ccc(C(=O)CSc2nnc(Cn3cnc4ccccc43)o2)cc1,106*,2,·,·,-11,·
CCN(CC)C(=O)CSc1nc2c(c(-c3cccnc3)c1C#N)CCCC2,11,·,43*,-3,·,-26
CCO[C@H]1OC(C(=O)O)=C[C@@H](c2ccc3c(c2)OCO3)[C@@H]1CCCO,5[16.7 µM],-1,44*!,-3,12,4
Cc1ccc(-c2cn(-c3ccc(OC(F)F)cc3)c3[n+]2CCCCC3)cc1,-3,1,·,·,·,-36*
COc1ccc(OC)c(CN2C(=O)CSCC2(C)C(=O)Nc2c(C)cccc2C)c1 (stereo unspecified),-3,·,0,·,·,5
Cc1cc(C)c(C(N)=O)c(Nc2cccc3ccccc23)n1,·,-5,·,·,28,·
O=C(O)c1ccc2c(c1)N(Cc1ccc(F)cc1)C(=O)c1ccccc1S2,-1,-1,·,3,-9,-20*
CC(C)NC[C@H]1[C@@H](c2ccc(-c3cccc(F)c3)cc2)[C@@H](CO)N1CC1CC1,·,6,0,-2,-19,0
Nc1ccccc1SC(CC(=O)c1ccccc1)c1ccc([N+](=O)[O-])cc1 (stereo unspecified),-145,-2,0,-1,2,-20*
CCCc1ccc(-c2cc(NC(=O)Cc3c[nH]c4ccccc34)ccc2Nc2cccnc2)cc1,20,·,0,1,·,-2
COc1ccccc1-c1cnc2c(c1)C(=O)N([C@@H](C)CO)C[C@@H](C)[C@H](CN(C)C(=O)c1cccnc1)O2,16,89*!,0,4,-7,3
SMILES,HIV Env fusion,Cneo AK release,FGF22 binding,ERAP1 inh,PGC1a acetyl inh,Ecoli rRNA inh
COCC(=O)N(C)C[C@H]1Oc2cc(C#CC3CC3)ccc2S(=O)(=O)N([C@@H](C)CO)C[C@@H]1C,8[16.7 µM],0,0,-1,3,6
Cc1c2c(n3c(nc4ccccc43)c1C#N)N(CCCN(C)C)CC2,6,·,0,71*,5,-7
O=C(O)CSc1nc(-c2ccccc2)c(-c2ccccc2)[nH]1,-8,·,0,·,7,-1
O=C(C[C@H]1C=C[C@H](NC(=O)C2CCC2)[C@@H](CO)O1)NC1CCC1,20[16.7 µM],91*,-1,-1,-1,2
COCCNS(=O)(=O)c1ccc2c3c(cccc13)C(=O)N2C,-8,·,43*,2,-20,4
COc1ccc(CCNC(=O)C2CCCN2S(=O)(=O)c2ccc(F)cc2)cc1OC (stereo unspecified),-2,-3,0,1,-2,4
COc1ccc(CN2CCN(CCc3ccccc3)C(CCO)C2)cc1Cn1cncn1 (stereo unspecified),3,-6,44*,-4,-20,11
COc1ccc(O)c(/C=N/NC(=O)c2c(C)nnn2-c2nonc2N)c1,0,·,1,4,7,2
COC1CCN(C(=O)CC2C(=O)NCCN2CC2CCCCC2)CC1 (stereo unspecified),3,·,43*,4,·,22
C[C@@H]1CCCCO[C@H](CN(C)C(=O)Cc2ccccc2)[C@@H](C)CN([C@H](C)CO)C(=O)c2cc(NC(=O)Nc3ccc(C(F)(F)F)cc3)ccc2O1,-6[16.7 µM],-2,0,0,·,1
Cc1nc(S/C(=C/c2ccc(OCc3ccc(C(=O)O)cc3)cc2)C(=O)O)n[nH]1,-9,·,1.5*,-1,·,1
O=C1NC[C@H](CCCCN2C[C@H](Cc3ccccc3)N(CCc3ccc(O)cc3)C(=O)C2=O)N(CC2CCCCC2)C1=O,5,·,0,·,·,-30*
Cn1c(N)c(C(=O)COC(=O)/C=C/c2ccc(Cl)cc2Cl)c(=O)n(C)c1=O,15,-1,44*,5,11,7
CCCC#Cc1ccc2c(c1)O[C@H](CN(C)C(=O)CC1CC1)[C@@H](C)CN([C@H](C)CO)S2(=O)=O,-36[16.7 µM],-2,0,-1,0,2
O=C(Cc1cccc2ccccc12)Nc1cc(Cl)ccc1C(=O)O,24,8,·,-1,-1,-50
CN(C)c1ccc(C(=S)NC2CCCCC2)cc1,-14,·,0,3,·,9
O=C1/C(=C\c2ccc(O)c(O)c2)SC(=S)N1Cc1ccccc1,-6,-1,0,-1,6,-20
COc1ccc(-c2n[nH]c(=S)n2C2CCCCC2)cc1,·,·,·,·,17,·
CC1Cc2ccccc2N1C(=O)COC(=O)c1cccc(Br)c1 (stereo unspecified),12,-1,0,-10,4,-32*
COc1ccc(C(=O)NCc2ccccc2CN2CCCC2)cc1S(=O)(=O)N1CCOCC1,62*,1,0,1,·,5
NS(=O)(=O)c1cccc(NC(=O)COC(=O)CSCc2ccccc2)c1,8,-1,0,-2,0,3
